Each block holds one compound with its values, some of them ahead of it. Numbered stars: 1 amine (or outer) side, 2 acyl side, 3 side chain; on linkers, the order of the positions; unused ones are H or OH. Square brackets hold non-standard residues; d marks the D form. Peptide text beside a SMILES is read from it. X1 = O=C1[C@@H](N[*:1])Cc2ccccc2CN1CCC(=O)[*:2]; X2 = O=C([C@@H]1Cc2cc(O)ccc2CN1[*:1])[*:2]; Dmt = Cc1cc(O)cc(C)c1C[C@H](N)C(=O)O; Tle = CC(C)(C)[C@H](N)C(=O)O
How the values were obtained:
[1] = biological target: T1, Neurotensin receptor type 1 (Homo sapiens, UniProt P30989); test: Agonist activity at human NTS1 expressed in HEK293 cells co-expressing Galphaq/RlucII/GFP10-Ggamma1/Gbeta1 assessed as increase in Gq activation incubated for 10 mins in presence of coelenterazine 400A by BRET assay relative to NT (8-13); format: cell-based
T1 sequence (P30989 whole entry): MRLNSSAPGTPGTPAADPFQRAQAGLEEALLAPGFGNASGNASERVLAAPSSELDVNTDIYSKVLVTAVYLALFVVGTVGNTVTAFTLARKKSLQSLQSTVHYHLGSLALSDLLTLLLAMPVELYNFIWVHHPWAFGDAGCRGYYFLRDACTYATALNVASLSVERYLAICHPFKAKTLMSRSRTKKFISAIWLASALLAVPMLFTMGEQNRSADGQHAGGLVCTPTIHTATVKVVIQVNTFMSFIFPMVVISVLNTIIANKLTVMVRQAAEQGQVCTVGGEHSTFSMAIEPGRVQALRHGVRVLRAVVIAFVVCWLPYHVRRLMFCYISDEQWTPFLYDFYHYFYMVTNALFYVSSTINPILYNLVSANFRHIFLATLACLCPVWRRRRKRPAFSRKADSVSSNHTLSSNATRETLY

[2] = biological target: T1, Neurotensin receptor type 1; test: Displacement of [125I]-neurotensin from human recombinant NTS1 stably expressed in CHO-K1 cell membranes incubated for 60 mins by gamma counter method
[3] = biological target: Neurotensin receptor type 2 (Homo sapiens, UniProt O95665); test: Displacement of [125I]-neurotensin from human recombinant NTS2 stably expressed in human 1321N1 cell membranes incubated for 60 mins by gamma counter method
Sequence of Neurotensin receptor type 2 (O95665 whole entry): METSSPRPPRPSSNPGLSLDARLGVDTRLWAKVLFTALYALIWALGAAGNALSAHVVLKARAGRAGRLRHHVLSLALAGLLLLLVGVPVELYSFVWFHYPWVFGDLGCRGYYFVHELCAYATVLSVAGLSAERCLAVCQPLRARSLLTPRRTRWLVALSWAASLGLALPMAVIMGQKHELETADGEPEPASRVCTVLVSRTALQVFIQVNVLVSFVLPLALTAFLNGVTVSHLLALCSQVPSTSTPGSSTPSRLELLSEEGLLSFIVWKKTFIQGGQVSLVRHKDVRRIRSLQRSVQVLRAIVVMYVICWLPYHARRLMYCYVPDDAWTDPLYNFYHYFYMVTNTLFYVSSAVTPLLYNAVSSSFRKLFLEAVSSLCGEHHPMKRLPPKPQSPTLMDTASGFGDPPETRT

Mu-type opioid receptor [4] = biological target: T2, Mu-type opioid receptor (Homo sapiens, UniProt P35372); test: Displacement of [3H]-DAMGO from recombinant human mu opioid receptor expressed in CHO cell membrane incubated for 60 mins by liquid scintillation counting method; format: cell membranes
T2 sequence (P35372 whole entry): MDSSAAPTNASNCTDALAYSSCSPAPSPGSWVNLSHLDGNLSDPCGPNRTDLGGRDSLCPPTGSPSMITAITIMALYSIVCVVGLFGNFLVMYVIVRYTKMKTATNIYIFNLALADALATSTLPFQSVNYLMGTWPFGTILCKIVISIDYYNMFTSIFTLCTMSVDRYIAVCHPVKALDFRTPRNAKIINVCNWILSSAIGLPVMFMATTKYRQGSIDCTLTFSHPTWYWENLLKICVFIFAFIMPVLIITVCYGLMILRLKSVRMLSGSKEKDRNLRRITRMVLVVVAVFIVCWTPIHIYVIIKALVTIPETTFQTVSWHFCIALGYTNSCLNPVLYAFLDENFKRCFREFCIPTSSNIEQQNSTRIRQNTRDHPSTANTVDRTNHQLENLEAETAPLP
How it was run: (§1)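 Membranes from CHO-hMOR, -hDOR or -hKOR cells, homogenized and washed in 50 mM Tris-HCl pH 7.4. Membranes (15–20 μg) incubated with [3H]DAMGO (MOR), [3H]diprenorphine (DOR) or [3H]U69,593 (KOR) plus graded peptide, 60 min at 25 °C. Nonspecific binding with 1–10 μM of the unlabelled ligand. GF/C filtration, scintillation counting. Ki by Cheng–Prusoff. Duplicate, three independent experiments.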

[5] = biological target: T3, Delta-type opioid receptor (Homo sapiens, UniProt P41143); test: Displacement of [3H]-Diprenorphine from recombinant human delta opioid receptor expressed in CHO cell membrane incubated for 60 mins by liquid scintillation counting method; format: cell membranes; how it was run: as §1
T3 sequence (P41143 whole entry): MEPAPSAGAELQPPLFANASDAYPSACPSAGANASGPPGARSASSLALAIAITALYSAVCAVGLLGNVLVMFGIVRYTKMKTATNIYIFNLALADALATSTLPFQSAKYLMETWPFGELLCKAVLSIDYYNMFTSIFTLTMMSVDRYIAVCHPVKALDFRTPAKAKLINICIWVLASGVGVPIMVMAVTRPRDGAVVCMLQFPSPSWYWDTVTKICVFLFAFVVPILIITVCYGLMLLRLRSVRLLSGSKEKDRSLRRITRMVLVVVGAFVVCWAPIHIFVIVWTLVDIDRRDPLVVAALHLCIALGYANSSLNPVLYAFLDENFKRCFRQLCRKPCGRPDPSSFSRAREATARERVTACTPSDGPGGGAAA

[6] = biological target: T4, Kappa-type opioid receptor (Homo sapiens, UniProt P41145); test: Displacement of [3H]-U69593 from recombinant human kappa opioid receptor expressed in CHO cell membrane incubated for 60 mins by liquid scintillation counting method; format: cell membranes; how it was run: as §1
T4 sequence (P41145 whole entry): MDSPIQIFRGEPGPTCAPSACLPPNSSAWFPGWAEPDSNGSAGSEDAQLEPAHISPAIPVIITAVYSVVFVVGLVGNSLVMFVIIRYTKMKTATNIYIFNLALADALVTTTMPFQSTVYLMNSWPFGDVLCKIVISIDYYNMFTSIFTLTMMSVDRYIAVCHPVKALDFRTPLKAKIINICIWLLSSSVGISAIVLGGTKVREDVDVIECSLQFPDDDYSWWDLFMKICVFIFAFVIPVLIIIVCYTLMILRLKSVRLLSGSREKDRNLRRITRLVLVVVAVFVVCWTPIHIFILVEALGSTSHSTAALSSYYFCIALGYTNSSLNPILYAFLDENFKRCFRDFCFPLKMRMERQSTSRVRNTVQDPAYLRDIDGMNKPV

Mu-type opioid receptor [7] = biological target: T2, Mu-type opioid receptor; test: Potency index, ratio of PK20 Ki to test compound Ki for displacement of [3H]-DAMGO from recombinant human mu opioid receptor expressed in CHO cell membranes
Mu-type opioid receptor [8] = biological target: T2, Mu-type opioid receptor; test: Agonist activity at human MOR stably expressed in CHO cell membranes assessed as stimulation of [35S]-GTPgammaS binding incubated for 1 hr by liquid scintillation counting assay; format: functional
How it was run: (§2)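 Membranes from CHO cells stably expressing hMOR, hDOR or hKOR, prepared in 20 mM HEPES, 10 mM MgCl2, 100 mM NaCl, pH 7.4. Membranes (5–10 μg) incubated with 0.05 nM [35S]GTPγS, 10 μM GDP and graded peptide concentrations, 60 min at 25 °C. Nonspecific binding with 10 μM GTPγS, basal without ligand. GF/B filtration, scintillation counting. EC50 and Emax by nonlinear regression; Emax relative to DAMGO, DPDPE or U69,593. Duplicate, three independent experiments.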

Mu-type opioid receptor [9] = biological target: T2, Mu-type opioid receptor; test: Agonist activity at human MOR expressed in CHO cell membranes assessed as stimulation of [35S]-GTPgammaS binding incubated for 1 hr by liquid scintillation counting assay relative to DAMGO; format: functional; conditions: filed as agonist, time 60.0 min; how it was run: as §2
Mu-type opioid receptor [10] = biological target: T2, Mu-type opioid receptor; test: Agonist activity at human MOR expressed in human U2OS cells assessed as increase in beta arrestin2 recruitment incubated for 90 mins by pathhunter beta-arrestin assay; format: cell-based
How it was run: (§3)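 U2OS cells stably coexpressing hMOR and enzyme acceptor-tagged β-arrestin-2, seeded at 5000 cells/well and kept 24 h at 37 °C. Graded peptide concentrations in PBS added for 90 min at 37 °C, then detection mix for 60 min at room temperature. Chemiluminescence read-out. EC50 and Emax (relative to DAMGO) by nonlinear regression. Duplicate, three independent experiments.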

Mu-type opioid receptor [11] = biological target: T2, Mu-type opioid receptor; test: Agonist activity at human MOR expressed in human U2OS cells assessed as increase in beta arrestin2 recruitment incubated for 90 mins by pathhunter beta-arrestin assay relative to DAMGO; format: cell-based; conditions: filed as partial agonist; how it was run: as §3
[12] = biological target: T3, Delta-type opioid receptor; test: Agonist activity at human DOR stably expressed in CHO cell membranes assessed as stimulation of [35S]-GTPgammaS binding incubated for 1 hr by liquid scintillation counting assay; format: functional; how it was run: as §2
[13] = biological target: T3, Delta-type opioid receptor; test: Agonist activity at human DOR stably expressed in CHO cell membranes assessed as stimulation of [35S]-GTPgammaS binding incubated for 1 hr by liquid scintillation counting assay relative to DPDPE; format: functional; conditions: filed as agonist, time 60.0 min; how it was run: as §2
[14] = biological target: T4, Kappa-type opioid receptor; test: Agonist activity at human KOR stably expressed in CHO cell membranes assessed as stimulation of [35S]-GTPgammaS binding incubated for 1 hr by liquid scintillation counting assay; format: functional; how it was run: as §2
[15] = biological target: T4, Kappa-type opioid receptor; test: Agonist activity at human KOR stably expressed in CHO cell membranes assessed as stimulation of [35S]-GTPgammaS binding incubated for 1 hr by liquid scintillation counting assay relative to U69593; format: functional; conditions: time 60.0 min; how it was run: as §2
[16] = biological target: T1, Neurotensin receptor type 1; test: Agonist activity at human NTS1 expressed in HEK293 cells co-expressing Galphaq/RlucII/GFP10-Ggamma1/Gbeta1 assessed as increase in Galphaq activation incubated for 10 mins in presence of coelenterazine 400A by BRET assay; format: cell-based

SMILES: CC(C)C[C@H](NC(=O)[C@@H](NC(=O)[C@H](Cc1ccc(O)cc1)NC(=O)[C@@H]1CCCN1C(=O)[C@H](CCCNC(=N)N)NC(=O)[C@@H](N)CCCNC(=N)N)C(C)(C)C)C(=O)O
Emax [1]: 97%

SMILES: Cc1cc(O)cc(C)c1C[C@H](NC(=O)[C@@H]1CCCN1C(=O)[C@H](CCCNC(=N)N)NC(=O)C[C@@H](N)CCCNC(=N)N)C(=O)N[C@H](C(=O)N[C@@H](CC(C)C)C(=O)O)C(C)(C)C
Ki [2]: 2.3 nM
Ki [3]: 0.11 nM

SMILES: Cc1cc(O)cc(C)c1C[C@H](NC(=O)[C@@H]1CCCN1C(=O)[C@H](CCCNC(=N)N)NC(=O)[C@@H](N)CCCNC(=N)N)C(=O)N[C@H](C(=O)N[C@@H](CC(C)C)C(=O)O)C(C)(C)C
Ki [2]: 13.4 nM
Ki [3]: 3 nM

Ki [2]: 93 nM
Ki [3]: 24 nM
SMILES: CC(C)C[C@H](NC(=O)[C@@H](NC(=O)[C@H](Cc1cccc(O)c1)NC(=O)[C@@H]1CCCN1C(=O)[C@H](CCCNC(=N)N)NC(=O)[C@@H](N)CCCNC(=N)N)C(C)(C)C)C(=O)O

Ki [2]: 6680 nM
Ki [3]: 132 nM
SMILES: CC(C)C[C@H](NC(=O)[C@@H](NC(=O)[C@@H]1Cc2cc(O)ccc2CN1C(=O)[C@@H]1CCCN1C(=O)[C@H](CCCNC(=N)N)NC(=O)[C@@H](N)CCCNC(=N)N)C(C)(C)C)C(=O)O (H-RRP[X2][Tle]L-OH)

SMILES: Cc1cc(O)cc(C)c1C[C@H](N)C(=O)N[C@H](CCCNC(=N)N)C(=O)N[C@H]1Cc2ccccc2CN(CCC(=O)N[C@@H](CCCCN)C(=O)N[C@@H](CCCCN)C(=O)N2CCC[C@H]2C(=O)N[C@@H](Cc2ccc(O)cc2)C(=O)N[C@H](C(=O)N[C@@H](CC(C)C)C(=O)O)C(C)(C)C)C1=O (H-[Dmt][dR][X1]KKPY[Tle]L-OH)
Ki (Mu-type opioid receptor [4]): 4.89 nM
Ki [5]: 213 nM
Ki [6]: 201 nM
Ki [2]: 2.3 nM
Ki [3]: 0.29 nM
Ratio Ki (Mu-type opioid receptor [7]): 2
EC50 (Mu-type opioid receptor [8]): 64.6 nM
Emax (Mu-type opioid receptor [9]): 99%
EC50 (Mu-type opioid receptor [10]): 2460 nM
Emax (Mu-type opioid receptor [11]): 67%
EC50 [12]: 1320 nM
Emax [13]: 87%
EC50 [14]: 1650 nM
Emax [15]: 31%
EC50 [16]: 0.26 nM
Emax [1]: 99%
